Test results reported in PMC7814360 (Investigative Ophthalmology & Visual Science, 2021).
Ends that are not written are not given here.

What was measured:
[1] = test system: HRECs; experiment: Cellular uptake, flow cytometry quantitative analysis; format: in vitro ADME, human; settings: 200 µM, three independent assays
Procedure, shortened: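 HRECs were seeded at 1 × 10^6 on a 30-mm plate. At confluence they were exposed to FITC-labeled test peptide at 200 μM in complete medium for 30 min, 1, 6, 12 and 24 h. Cells were washed, trypsinized, resuspended in PBS and kept dark. FITC-positive cell number and mean fluorescence intensity were read by flow cytometry. Three independent assays; means ± SEM.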

[2] = test system: HRECs; experiment: Tube formation assay on Matrigel; format: cell-based, human; settings: 25 ng/mL VEGF, three independent assays
Procedure, shortened: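 About 2 × 10^4 HRECs were seeded on Matrigel-precoated wells, with or without 25 ng/mL VEGF, alongside test peptides or Avastin. Incubation was at 37°C for four hours per methods (three hours per legend). Three random fields per well were photographed, and total tube length and branch points were quantified by ImageJ. Three independent assays; means ± SEM.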

[3] = test system: HRECs; experiment: Cell migration; format: cell-based, human; settings: 25 ng/mL VEGF; 200 µM H-KI20 or H-KI20S, or 12.5 mg/mL bevacizumab; 12 hours; three independent assays
[4] = Stability assay of H-KI20 in aqueous solutions; format: physicochemical; settings: 200 µg/mL, HPLC
[5] = test system: retina; experiment: Histologic examination of retina after intravitreal injection; format: in vivo, mouse; settings: 50 or 75 mM H-KI20 intravitreal, five days later, mice
[6] = target: JNK2 (Homo sapiens, UniProt P45984); experiment: Surface plasmon resonance; format: binding
Procedure, shortened: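 SPR was run on a Biacore T200. The chip was conditioned with 500 mM EDTA and 100 mM NaOH. Recombinant human JNK2 at 27.5 μg/mL was captured on an NTA chip at 10 μL/min. Serial peptide concentrations were injected in PBS with 0.05% Tween-20, pH 7.4, at 25°C (association 120 s, dissociation 180 s). Double reference subtraction was applied, then a global Langmuir 1:1 fit.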

[7] = test system: HRECs; experiment: High-content image analysis, cell roundness; format: cell-based, human; settings: H-KI20 alone, 30 hours, Operetta HCA, interval 0.5 h
Procedure, shortened: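 About 3 × 10^4 HRECs/well were plated in 12-well plates and allowed to attach overnight. Test compound was added 2 h before imaging. Cells were imaged live in an Operetta high-content system for […] at 0.5-h intervals. Roundness is a shape index normalized to 1.0 for a perfect circle, decreasing for elongated or irregular cells.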

[8] = test system: HRECs; experiment: Cytotoxicity, MTS; format: cell-based, human; settings: H-KI20 at different concentrations; three independent assays
Procedure, shortened: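 HRECs were seeded in 96-well plates at […]. They were treated with VEGF or test peptide, and viability was read by MTS following the manufacturer's protocol.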

[9] = test system: cornea neovascularization; settings: topical application of high concentrations; cited from earlier work
[10] = Quantification of H-KI20 in ocular tissues after topical instillation; format: in vivo; settings: mouse CNV model, 0.5, 1 and 3 hours after topical instillation, PRM
Procedure, shortened: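 Choroidal neovascularization was induced in adult C57BL/6J mice with four 532-nm laser burns (100 ms, 50 μm, 120 mW) around the optic disc. On day 7, 6 μL of FITC-labeled test peptide (2 mM) was instilled topically six times at 10-min intervals (n = 3 per group). At 0.5, 1 and 3 h, sclera–choroid–RPE complex and retina were trypsin-digested. A 100 ng/mL stable-isotope-labeled internal standard was spiked in, and samples were quantified by nano-UPLC–Orbitrap PRM.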

Chain of JNK2 (P45984 whole entry): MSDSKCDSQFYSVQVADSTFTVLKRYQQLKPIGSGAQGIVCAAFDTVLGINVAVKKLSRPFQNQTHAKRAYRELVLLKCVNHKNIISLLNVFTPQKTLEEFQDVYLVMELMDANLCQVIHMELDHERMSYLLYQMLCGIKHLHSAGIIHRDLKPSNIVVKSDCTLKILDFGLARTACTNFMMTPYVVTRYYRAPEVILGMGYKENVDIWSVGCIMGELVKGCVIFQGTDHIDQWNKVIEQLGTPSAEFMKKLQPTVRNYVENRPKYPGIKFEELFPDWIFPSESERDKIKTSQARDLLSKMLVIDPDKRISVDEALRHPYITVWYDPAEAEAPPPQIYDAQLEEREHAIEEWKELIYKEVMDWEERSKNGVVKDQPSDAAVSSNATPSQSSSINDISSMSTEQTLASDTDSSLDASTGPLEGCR

**Q.** For “FITC-H-KI20: FITC-labeled H-KI20 used to test cellular permeability (IIGKGRSYKGTVSITKSGIK; also: FITC-labeled, site not given here)”, which “mean fluorescence intensity (MFI) compared with untreated cells” value ([1]; 30 minutes) is on record?
**A.** 217 fold

**Q.** What about the “MFI after 24 hours compared with that after 30 minutes” value ([1]; 24 hours vs 30 minutes) of the same substance?
**A.** 3.67 fold

**Q.** What does the source list for Bevacizumab [Avastin]?
**A.** VEGF-induced tube formation (tube length and branch points) [2]: significantly inhibited; migration of VEGF-stimulated HRECs (wound closure) [3]: inhibited the migration of cells significantly

**Q.** What does the source list for IIGKGRSYKGTVSITKSGIK [H-KI20]?
**A.** stability at 4°C compared with 37°C ([4]; BSS, PBS and HBS, n = 4 or 5): more stable; stability in H2O and PBS ([4]; H2O and PBS pH 7.4, 37°C, incubation for 24 or 48 hours): partially degraded; retinal histology (HE) after intravitreal injection [5]: All layers of the retina were normal and intact, without edema or inflammatory or immune reactions; Kd [6]: 83.7 µM; cell roundness [7]: no effect on the roundness of cells; cytotoxicity / proliferation of HRECs (MTS) [8]: no effect on the proliferation of HRECs; cell ultrastructure of cornea and conjunctiva [9]: no effect on the cell ultrastructure of cornea and conjunctiva; persistence of concentration in ocular tissues after topical instillation [10]: maintained for at least three hours
